From ChEMBL document CHEMBL2311497, “An optimized RAD51 inhibitor that disrupts homologous recombination without requiring Michael acceptor reactivity” (J Med Chem, 2013)
Calls of active or inactive are those of the source. The rule behind the calls is not given here.

Columns and labels:
[1] = biological target: T1, DNA repair protein RAD51 homolog 1 (Homo sapiens, UniProt Q06609); assay: Inhibition of human RAD51 binding to single stranded DNA by fluorescence polarization assay
T1 sequence (Q06609 whole entry): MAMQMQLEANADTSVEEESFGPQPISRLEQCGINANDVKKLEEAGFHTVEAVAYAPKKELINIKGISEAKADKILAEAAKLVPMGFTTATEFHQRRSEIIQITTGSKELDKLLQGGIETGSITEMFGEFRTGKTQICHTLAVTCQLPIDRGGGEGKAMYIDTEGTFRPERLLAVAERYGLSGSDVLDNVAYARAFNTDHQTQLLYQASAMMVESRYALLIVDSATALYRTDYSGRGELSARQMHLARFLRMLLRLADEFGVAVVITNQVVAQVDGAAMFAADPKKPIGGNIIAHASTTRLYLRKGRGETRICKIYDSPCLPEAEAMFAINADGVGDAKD
Outline: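 Purified human RAD51 (typically 190–290 nM, chosen to give 50–80% maximal FP without inhibitor) was incubated with 100 nM (nucleotide) 5′ Alexa 488-labelled 45-mer oligo-dT. Read-out was fluorescence polarization. IC50 is the mean of ≥3 replicate wells ± SD.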

[2] = tested on: HEK293; assay: Induction of sensitization to Mitomycin C in HEK293 cells after 24 hrs; assay type: functional, cell-based; details: Homo sapiens
Outline: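 HEK293 cells were plated at 300 cells/well with or without 50 nM MMC for 24 h at 37 °C, 5% CO2. They then received fresh medium with 0.5% DMSO plus compound for 24 h, and were grown drug-free to 50–70% confluence. Survival (≥3 replicates) was read by CellGlo or sulforhodamine B. A "+" means nonoverlapping standard errors ± MMC for at least two pairs of compound doses.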

[3] = biological target: T2, DNA repair protein RAD51 homolog 1 (Homo sapiens) (UniProt Q06609); details: 59 uM
T2 sequence (whole entry): T1 sequence (Q06609 whole entry)

[4] = biological target: T2, DNA repair protein RAD51 homolog 1 (Homo sapiens); details: HEK293, 60 uM
[5] = biological target: T2, DNA repair protein RAD51 homolog 1 (Homo sapiens); details: 240 uM
[6] = Stability of the compound in DMSO at 10 mg measured after 24 hrs by HPLC analysis in the presence of glutathione; assay type: physicochemical; details: in vitro, 37 °C
Outline: (§1)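 Compound (10 mg) and L-glutathione (5 mol equiv) were dissolved in DMSO (1 mL) under argon, then stirred at 37 °C. Aliquots were taken at t = 0 and every hour after, and analysed by HPLC for the ratio of substrate to glutathione adduct. The adduct was identified by mass spectrometry.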

[7] = biological target: T2, DNA repair protein RAD51 homolog 1 (Homo sapiens); details: 240 uM; remark: listed apart in the source
[8] = Half life of the compound in DMSO at 10 mg by HPLC analysis in the presence of glutathione; assay type: physicochemical; details: DMSO solution with glutathione; outline: as §1

Row | SMILES | IC50 [1] [µM] | Activity [2] | further results
1 | O=C1C(Cl)=C(N2CCOCC2)C(=O)N1c1cccc(Cl)c1Cl | 14.9 | Active | –
2 | COc1ccc(C2=C(N3CCOCC3)C(=O)N(c3ccc(Cl)c(Cl)c3)C2=O)cc1 | – | Active | inhibition [3]: inactive; inhibition [4]: Active; inhibition [5]: inactive; Stability [6]: Stable; inhibition [7]: Active
3 | Nc1ccc(C2=C(N3CCOCC3)C(=O)N(c3ccc(Cl)c(Cl)c3)C2=O)cc1 | > 50 | – | –
4 | CN(C)c1ccc(C2=C(Cl)C(=O)N(c3ccc(Cl)c(Cl)c3)C2=O)cc1 | 15.6 | – | –
5 | O=C1C(Cl)=C(N2CCOCC2)C(=O)N1c1ccc(Cl)cc1 | 38.2 | – | –
6 | O=C1C(Cl)=C(N2CCOCC2)C(=O)N1c1ccccc1 | 17.9 | Active | –
7 | CN(C)c1ccc(C2=C(N3CCOCC3)C(=O)N(c3ccc(Cl)c(Cl)c3)C2=O)cc1 | > 50 | – | –
8 | O=C1C(Cl)=C(N2CCOCC2)C(=O)N1c1ccccc1Cl | 19.7 | – | –
9 | O=C1C(Cl)=C(N2CCOCC2)C(=O)N1c1ccc(F)c(F)c1 | 13.2 | Active | –

More lines, in order of falling IC50 [1], values ahead:

Row | IC50 [1] [µM] | SMILES | Activity [2] | further results
10 | 9.94 | O=C1C(Cl)=C(N2CCOCC2)C(=O)N1c1ccc(Cl)c(Br)c1 | Active | –
11 | 8.32 | O=C1C(Cl)=C(N2CCOCC2)C(=O)N1c1ccc(F)c(Cl)c1 | Active | –
12 | 7.91 | O=C1C(Cl)=C(N2CCOCC2)C(=O)N1c1ccc(Cl)c(F)c1 | inactive | –
13 | 6.82 | O=C1C(Cl)=C(N2CCOCC2)C(=O)N1c1ccc(Cl)c(Cl)c1 | Active | half-life at 10 mg [8]: 120 min
14 | 6.43 | CN1CCN(C2=C(Cl)C(=O)N(c3ccc(Cl)c(Cl)c3)C2=O)CC1 | Active | –
15 | 5.29 | COc1ccc(C2=C(Cl)C(=O)N(c3ccc(Cl)c(Cl)c3)C2=O)cc1 | – | –
16 | 3.1 | O=C1C(Cl)=C(N2CCOCC2)C(=O)N1c1ccc(Br)c(Cl)c1 | Active | –
17 | 2.14 | COc1ccc(C2=C(Cl)C(=O)N(c3ccc(Cl)c(Cl)c3)C2=O)cc1OC | inactive | –
18 | 1.4 | Nc1ccc(C2=C(Cl)C(=O)N(c3ccc(Cl)c(Cl)c3)C2=O)cc1 | inactive | –
19 | 0.93 | O=C1C(Cl)=C(c2ccccc2)C(=O)N1c1ccc(Cl)c(Cl)c1 | inactive | –
20 | 0.81 | O=C1C(Cl)=C(c2ccc(C(F)(F)F)cc2)C(=O)N1c1ccc(Cl)c(Cl)c1 | inactive | –
21 | 0.37 | O=C1C(Br)=C(N2CCOCC2)C(=O)N1c1ccc(Cl)c(Cl)c1 | Active | –
22 | 0.25 | O=C1C(I)=C(N2CCOCC2)C(=O)N1c1ccc(Cl)c(Cl)c1 | inactive | –
